Converted amounts (≈) assume the structure as drawn.
Key:
[1] = test system: Lichtheimia corymbifera; assay: Antifungal activity against Absidia corymbifera 272 after 24 hrs by microdilution broth method; assay type: functional; conditions: Lichtheimia corymbifera, 272, 24 h
Outline: (§1)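 CLSI M27-A3 broth microdilution in RPMI 1640 with glutamine, buffered to pH 7.0 with MOPS; DMSO diluent. Yeast inoculum 5 × 10^3 ± 0.2 CFU/mL. Moulds grown on Sabouraud agar 3–10 days before spore harvest, final inoculum 0.5-5 × 10^4 CFU/mL, checked in a Bürker chamber. Incubated dark, humid, 35 °C, read at 24 and 48 h visually and at 540 nm. MIC taken as ≥80% (yeasts) or ≥50% (filamentous) growth reduction versus control.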

[2] = test system: Trichosporon asahii; assay: Antifungal activity against Trichosporon asahii 1188 after 24 hrs by microdilution broth method; assay type: functional; conditions: Trichosporon asahii, 1188, 24 h; outline: as §1
[3] = test system: Staphylococcus epidermidis; assay: Antibacterial activity against Staphylococcus epidermidis H 6966/08 after 24 hrs by microdilution broth method; assay type: functional; conditions: H 6966/08, 24 h
Outline: (§2)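 Mueller-Hinton broth microdilution (modified M07-A07), pH 7.4 (±0.2). Compounds dissolved in DMSO, tested at final 500 to 0.49 µmol/L. Inoculum in sterile water matched to 0.5 McFarland. Incubated in the dark, humid atmosphere, 35 °C, read at 24 and 48 h visually and at 540 nm. MIC taken as ≥95% growth reduction (IC95) versus control.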

[4] = test system: Mycobacterium avium; assay: Antimycobacterial activity against Mycobacterium avium 330/80 after 14 days; assay type: functional; conditions: 330/80, 336 h
[5] = test system: Pichia kudriavzevii; assay: Antifungal activity against Candida krusei E28 after 24 hrs by microdilution broth method; assay type: functional; conditions: E28, 24 h; outline: as §1
[6] = test system: Klebsiella pneumoniae; assay: Antibacterial activity against ESBL-positive Klebsiella pneumoniae J 14368/08 after 24 hrs by microdilution broth method; assay type: functional; conditions: J 14368/08, 24 h; outline: as §2
[7] = Selectivity index, ratio of CI50 for human HepG2 cells to MIC100 for Mycobacterium tuberculosis H37Rv 331/88
[8] = test system: Trichophyton mentagrophytes; assay: Antifungal activity against Trichophyton mentagrophytes 445 after 48 hrs by microdilution broth method; assay type: functional; conditions: Trichophyton mentagrophytes, 445, 48 h
[9] = test system: Mycobacterium kansasii; assay: Antimycobacterial activity against Mycobacterium kansasii 6509/96 after 14 days; assay type: functional; conditions: 6509/96, 336 h
Outline: (§3)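 Šula's semisynthetic medium micromethod at 37 °C, read after 7, 14 and 21 days. The 1.0 McFarland suspension was diluted 10^-4. MIC determined. 6509/96 is a clinical isolate.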

[10] = test system: Mycobacterium kansasii; assay: Antimycobacterial activity against Mycobacterium kansasii 6509/96 after 21 days; assay type: functional; conditions: 6509/96, 504 h; outline: as §3
[11] = test system: HepG2; assay: Cytotoxicity against human HepG2 cells after 24 hrs […]; assay type: cell-based; conditions: HepG2, 24 h
[12] = test system: Klebsiella pneumoniae; assay: Antibacterial activity against Klebsiella pneumoniae D 11750/08 after 24 hrs by microdilution broth method; assay type: functional; conditions: D 11750/08, 24 h; outline: as §2
[13] = test system: Mycobacterium tuberculosis; assay: Antimycobacterial activity against Mycobacterium tuberculosis H37Rv 331/88 after 14 days; assay type: functional; conditions: H37Rv 331/88, 336 h
[14] = test system: Trichosporon asahii; assay: Antifungal activity against Trichosporon asahii 1188 after 48 hrs by microdilution broth method; assay type: functional; conditions: Trichosporon asahii, 1188, 48 h; outline: as §1
[15] = test system: Candida albicans; assay: Antifungal activity against Candida albicans ATCC 44859 after 48 hrs by microdilution broth method; assay type: functional; conditions: ATCC 44859, 48 h; outline: as §1
[16] = test system: Mycobacterium kansasii; assay: Antimycobacterial activity against Mycobacterium kansasii 235/80 after 14 days; assay type: functional; conditions: 235/80, 336 h; outline: as §3
[17] = test system: Staphylococcus aureus; assay: Antibacterial activity against Staphylococcus aureus CCM 4516/08 after 48 hrs by microdilution broth method; assay type: functional; conditions: CCM 4516/08, 48 h
[18] = test system: Mycobacterium avium; assay: Antimycobacterial activity against Mycobacterium avium 330/80 after 21 days; assay type: functional; conditions: 330/80, 504 h
[19] = test system: Pseudomonas aeruginosa; assay: Antibacterial activity against Pseudomonas aeruginosa CCM 1961 after 48 hrs by microdilution broth method; assay type: functional; conditions: CCM 1961, 48 h; outline: as §2
[20] = test system: Candida albicans; assay: Antifungal activity against Candida albicans ATCC 44859 after 24 hrs by microdilution broth method; assay type: functional; conditions: ATCC 44859, 24 h; outline: as §1
[21] = test system: Mycobacterium tuberculosis; assay: Antimycobacterial activity against Mycobacterium tuberculosis H37Rv 331/88 after 21 days; assay type: functional; conditions: H37Rv 331/88, 504 h
[22] = test system: Candida tropicalis; assay: Antifungal activity against Candida tropicalis 156 after 48 hrs by microdilution broth method; assay type: functional; conditions: Candida tropicalis, 156, 48 h; outline: as §1
[23] = test system: Klebsiella pneumoniae; assay: Antibacterial activity against ESBL-positive Klebsiella pneumoniae J 14368/08 after 48 hrs by microdilution broth method; assay type: functional; conditions: J 14368/08, 48 h; outline: as §2
[24] = test system: Enterococcus sp.; assay: Antibacterial activity against Enterococcus sp. J 14365/08 after 24 hrs by microdilution broth method; assay type: functional; conditions: J 14365/08, 24 h; outline: as §2
[25] = test system: Candida tropicalis; assay: Antifungal activity against Candida tropicalis 156 after 24 hrs by microdilution broth method; assay type: functional; conditions: Candida tropicalis, 156, 24 h; outline: as §1
[26] = test system: Staphylococcus aureus; assay: Antibacterial activity against methicillin-resistant Staphylococcus aureus H 5996/08 after 24 hrs by microdilution broth method; assay type: functional; conditions: H 5996/08, 24 h
[27] = test system: Enterococcus sp.; assay: Antibacterial activity against Enterococcus sp. J 14365/08 after 48 hrs by microdilution broth method; assay type: functional; conditions: J 14365/08, 48 h; outline: as §2
[28] = test system: Klebsiella pneumoniae; assay: Antibacterial activity against Klebsiella pneumoniae D 11750/08 after 48 hrs by microdilution broth method; assay type: functional; conditions: D 11750/08, 48 h; outline: as §2
[29] = test system: Trichophyton mentagrophytes; assay: Antifungal activity against Trichophyton mentagrophytes 445 after 24 hrs by microdilution broth method; assay type: functional; conditions: Trichophyton mentagrophytes, 445, 24 h
[30] = test system: Mycobacterium kansasii; assay: Antimycobacterial activity against Mycobacterium kansasii 6509/96 after 7 days; assay type: functional; conditions: 6509/96, 168 h; outline: as §3
[31] = test system: Mycobacterium kansasii; assay: Antimycobacterial activity against Mycobacterium kansasii 235/80 after 7 days; assay type: functional; conditions: 235/80, 168 h; outline: as §3
[32] = test system: Escherichia coli; assay: Antibacterial activity against Escherichia coli CCM4517 after 48 hrs by microdilution broth method; assay type: functional; conditions: CCM4517, 48 h; outline: as §2
[33] = test system: Nakaseomyces glabratus; assay: Antifungal activity against Candida glabrata 20/I after 24 hrs by microdilution broth method; assay type: functional; outline: as §1
[34] = test system: Escherichia coli; assay: Antibacterial activity against Escherichia coli CCM4517 after 24 hrs by microdilution broth method; assay type: functional; conditions: CCM4517, 24 h; outline: as §2
[35] = test system: Mycobacterium kansasii; assay: Antimycobacterial activity against Mycobacterium kansasii 235/80 after 21 days; assay type: functional; conditions: 235/80, 504 h; outline: as §3
[36] = test system: Pichia kudriavzevii; assay: Antifungal activity against Candida krusei E28 after 48 hrs by microdilution broth method; assay type: functional; conditions: E28, 48 h; outline: as §1
[37] = test system: Aspergillus fumigatus; assay: Antifungal activity against Aspergillus fumigatus 231 after 24 hrs by microdilution broth method; assay type: functional; conditions: Aspergillus fumigatus, 231, 24 h; outline: as §1
[38] = test system: Pseudomonas aeruginosa; assay: Antibacterial activity against Pseudomonas aeruginosa CCM 1961 after 24 hrs by microdilution broth method; assay type: functional; conditions: CCM 1961, 24 h; outline: as §2
[39] = test system: Aspergillus fumigatus; assay: Antifungal activity against Aspergillus fumigatus 231 after 48 hrs by microdilution broth method; assay type: functional; conditions: Aspergillus fumigatus, 231, 48 h; outline: as §1
[40] = test system: Nakaseomyces glabratus; assay: Antifungal activity against Candida glabrata 20/I after 48 hrs by microdilution broth method; assay type: functional; outline: as §1
[41] = test system: Staphylococcus epidermidis; assay: Antibacterial activity against Staphylococcus epidermidis H 6966/08 after 48 hrs by microdilution broth method; assay type: functional; conditions: H 6966/08, 48 h; outline: as §2
[42] = test system: Staphylococcus aureus; assay: Antibacterial activity against methicillin-resistant Staphylococcus aureus H 5996/08 after 48 hrs by microdilution broth method; assay type: functional; conditions: H 5996/08, 48 h
[43] = test system: Staphylococcus aureus; assay: Antibacterial activity against Staphylococcus aureus CCM 4516/08 after 24 hrs by microdilution broth method; assay type: functional; conditions: CCM 4516/08, 24 h
[44] = test system: Lichtheimia corymbifera; assay: Antifungal activity against Absidia corymbifera 272 after 48 hrs by microdilution broth method; assay type: functional; conditions: Lichtheimia corymbifera, 272, 48 h; outline: as §1

SMILES: O=C(Nc1cccc(C(F)(F)F)c1)c1cc([N+](=O)[O-])ccc1O
- MIC [1]: 500 µM (≈ 163 µg/mL)
- MIC [2]: 500 µM (≈ 163 µg/mL)
- MIC [3]: 31.2 µM (≈ 10.2 µg/mL)
- MIC [4]: 125 µM (≈ 40.8 µg/mL)
- MIC [5]: > 500 µM
- MIC [6]: > 500 µM
- Selectivity Index [7]: 0.463
- MIC [8]: 500 µM (≈ 163 µg/mL)
- MIC [9]: 62.5 µM (≈ 20.4 µg/mL)
- MIC [10]: 62.5 µM (≈ 20.4 µg/mL)
- IC50 [11]: 7.4 µM
- MIC [12]: > 500 µM
- MIC [13]: 8 µM (≈ 2.61 µg/mL)
- MIC [14]: 500 µM (≈ 163 µg/mL)
- MIC [15]: > 500 µM
- MIC [16]: 32 µM (≈ 10.4 µg/mL)
- MIC [17]: 31.2 µM (≈ 10.2 µg/mL)
- MIC [18]: 125 µM (≈ 40.8 µg/mL)
- MIC [19]: > 500 µM
- MIC [20]: > 500 µM
- MIC [21]: 16 µM (≈ 5.22 µg/mL)
- MIC [22]: > 500 µM
- MIC [23]: > 500 µM
- MIC [24]: > 500 µM
- MIC [25]: > 500 µM
- MIC [26]: 31.2 µM (≈ 10.2 µg/mL)
- MIC [27]: > 500 µM
- MIC [28]: > 500 µM
- MIC [29]: 500 µM (≈ 163 µg/mL)
- MIC [30]: 32 µM (≈ 10.4 µg/mL)
- MIC [31]: 16 µM (≈ 5.22 µg/mL)
- MIC [32]: > 500 µM
- MIC [33]: > 500 µM
- MIC [34]: > 500 µM
- MIC [35]: 62.5 µM (≈ 20.4 µg/mL)
- MIC [36]: > 500 µM
- MIC [37]: 500 µM (≈ 163 µg/mL)
- MIC [38]: > 500 µM
- MIC [39]: 500 µM (≈ 163 µg/mL)
- MIC [40]: > 500 µM
- MIC [41]: 31.2 µM (≈ 10.2 µg/mL)
- MIC [42]: 31.2 µM (≈ 10.2 µg/mL)
- MIC [43]: 31.2 µM (≈ 10.2 µg/mL)
- MIC [44]: 500 µM (≈ 163 µg/mL)

From ChEMBL document CHEMBL3627671, “Novel derivatives of nitro-substituted salicylic acids: Synthesis, antimicrobial activity and cytotoxicity” (Bioorg Med Chem, 2015)
